Source: ChEMBL document CHEMBL1145859, “Tethered dimers as NAD synthetase inhibitors with antibacterial activity” (J Med Chem, 2003)
Values after ≈ are worked out from the molar mass of the structure shown.

Tests used:
[1] = target: T1, NH(3)-dependent NAD(+) synthetase (Bacillus subtilis (strain 168), UniProt P08164); assay: Inhibitory activity against Bacillus subtilis NAD synthetase
T1 sequence (P08164 whole entry): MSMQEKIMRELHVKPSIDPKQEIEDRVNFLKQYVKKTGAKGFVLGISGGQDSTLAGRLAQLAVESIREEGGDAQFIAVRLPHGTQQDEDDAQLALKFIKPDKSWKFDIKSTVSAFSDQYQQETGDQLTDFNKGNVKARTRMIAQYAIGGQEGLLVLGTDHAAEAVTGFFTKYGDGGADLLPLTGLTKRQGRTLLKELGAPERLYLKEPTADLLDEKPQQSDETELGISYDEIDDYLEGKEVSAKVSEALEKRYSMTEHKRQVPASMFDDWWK
Method in brief: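 Purified recombinant B. subtilis NAD synthetase (2.0 µg/mL) in coupled assay, pH 8.5: 58.5 mM HEPES, 18.5 mM NH4Cl, 19.5 mM KCl, 9.75 mM MgCl2, 1% EtOH, 0.1 mM NaAD, 0.3% BOG, 40 µg/mL yeast ADH, 0.2 mM ATP, 2.5% DMSO. ATP-started, 10 min, guanidine·HCl stop; NADH read at A340 and fluorescence 460 nm, background-subtracted; IC50 from % inhibition at six concentrations.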

Staphylococcus aureus [2] = assay: Minimum inhibitory concentration required against Staphylococcus aureus ATCC 33591; format: functional
Method in brief: (§1)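 Broth doubling-dilution MIC run in duplicate series from 50 µg/mL (1% DMSO final). Each tube received 0.01 mL of inoculum from a log-phase culture (5–6 h, 37 °C) adjusted to about 5 × 10^8 CFU/mL. Incubation 20 h at 37 ± 2 °C. MIC is the lowest concentration with no visible growth. Viability, sterility and reference-antibiotic controls included.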

Staphylococcus aureus [3] = assay: Minimum inhibitory concentration required against Staphylococcus aureus ATCC 29213; format: functional; method in brief: as §1
Staphylococcus aureus [4] = assay: Minimum inhibitory concentration required against Staphylococcus aureus ATCC 33593; format: functional; method in brief: as §1
Staphylococcus aureus [5] = assay: Minimum inhibitory concentration required against Staphylococcus aureus ATCC 33592; format: functional; method in brief: as §1
Bacillus subtilis = assay: Minimum inhibitory concentration required against Bacillus subtilis ATCC 14289; format: functional; method in brief: as §1
Pseudomonas aeruginosa = assay: Minimum inhibitory concentration required against Pseudomonas aeruginosa ATCC 27853; format: functional; method in brief: as §1
Salmonella enteritidis [6] = assay: Minimum inhibitory concentration required against Salmonella enteritidis ATCC 13076; format: functional, Salmonella enterica subsp. enterica serovar Enteritidis; details: Salmonella enterica; method in brief: as §1
Salmonella enteritidis [7] = assay: microbe, parasite or virus in culture; details: Salmonella enterica, ATCC 13076

| Compound | IC50 [1] | further results |
| --- | --- | --- |
| COC(=O)c1cc2ccccc2n1CCCCCCCCOC(=O)c1cc[n+](C)cc1 | 44 µM |  |
| C[n+]1cccc(C(=O)OCCCCCn2ccc3cc([N+](=O)[O-])ccc32)c1 | 1000 µM |  |
| COC(=O)c1cc2cc(OCc3ccccc3)ccc2n1CCCCCCOC(=O)c1ccc[n+](C)c1 | 37 µM |  |
| COC(=O)c1cc2ccccc2n1CCCCCCCOC(=O)c1ccc[n+](C)c1 | 34 µM |  |
| O=C(OCCCCn1ccc2cc([N+](=O)[O-])ccc21)c1cccnc1 | > 1000 µM |  |
| C[N+](C)(C)c1ccc(CC(=O)OCCCCCCn2ccc3cc([N+](=O)[O-])ccc32)cc1 | 84 µM |  |
| COc1cccc(OC)c1C(=O)N[C@@H]1C(=O)N2[C@@H]1SC(C)(C)[C@@H]2C(=O)O | > 1 µM | MIC (Staphylococcus aureus [2]): 32 µM (≈ 12.2 µg/mL); MIC (Staphylococcus aureus [3]): 1 µM (≈ 0.38 µg/mL); MIC (Staphylococcus aureus [4]): 32 µM (≈ 12.2 µg/mL); MIC (Staphylococcus aureus [5]): 32 µM (≈ 12.2 µg/mL) |
| C[N+](C)(C)c1ccc(CC(=O)OCCCCCn2ccc3cc(OCc4ccccc4)ccc32)cc1 | 60 µM |  |
| C[n+]1cccc(C(=O)OCCCn2ccc3cc([N+](=O)[O-])ccc32)c1 | > 1000 µM |  |
| C[n+]1cccc(C(=O)OCCCCCCCn2ccc3ccccc32)c1 | 95 µM |  |
| COC(=O)c1cc2ccccc2n1CCCCCCCCCOC(=O)c1ccc[n+](C)c1 | 34 µM |  |
| COC(=O)c1cc2cc(OCc3ccccc3)ccc2n1CCCCCCCOC(=O)Cc1ccc([N+](C)(C)C)cc1 | 9 µM | MIC (Staphylococcus aureus [2]): 6.2 µM; MIC (Staphylococcus aureus [3]): 1.5 µM; MIC (Bacillus subtilis): 1.5 µM; MIC (Pseudomonas aeruginosa): > 50 µM; MIC (Staphylococcus aureus [4]): 3.1 µM; MIC (Staphylococcus aureus [5]): 3.1 µM; MIC (Salmonella enteritidis [6]): > 50 µM |
| C[N+](C)(C)c1ccc(CC(=O)OCCCCn2ccc3cc(OCc4ccccc4)ccc32)cc1 | 84 µM |  |
| COc1cc(Cc2cnc(N)nc2N)cc(OC)c1OC [TRIMETHOPRIM] | > 1 µM | MIC (Salmonella enteritidis [7]): 0.5 µM (≈ 0.145 µg/mL) |
| C[n+]1cccc(C(=O)OCCn2ccc3cc([N+](=O)[O-])ccc32)c1 | > 1000 µM |  |
| GENTAMICIN |  | MIC (Pseudomonas aeruginosa): 2 µM |
| C[n+]1cccc(C(=O)OCCOCCOCCn2ccc3cc(OCc4ccccc4)ccc32)c1 | > 200 µM | MIC (Staphylococcus aureus [3]): > 50 µM; MIC (Bacillus subtilis): > 50 µM |
| C[n+]1cccc(C(=O)OCCCCCn2ccc3cc(OCc4ccccc4)ccc32)c1 | 94 µM |  |
| C[n+]1cccc(C(=O)OCCCCCCn2ccc3cc([N+](=O)[O-])ccc32)c1 | 500 µM |  |
| O=C(OCCCCCCCCn1ccc2cc([N+](=O)[O-])ccc21)c1cccnc1 | > 1000 µM |  |
| C[n+]1cccc(C(=O)OCCCCCCCCCn2ccc3ccccc32)c1 | 48 µM |  |
| O=C(OCCCCCCCCn1ccc2cc(O)ccc21)c1cccnc1 | > 200 µM |  |
| C[N+](C)(C)c1ccc(CC(=O)OCCCCCCCCCn2ccc3ccccc32)cc1 | 54 µM |  |
| C[n+]1cccc(C(=O)OCCCCCCn2ccc3cc(OCc4ccccc4)ccc32)c1 | 29 µM |  |

| Compound | IC50 [1] | further results |
| --- | --- | --- |
| COC(=O)c1cc2cc(OCc3ccccc3)ccc2n1CCCCCCCCCOC(=O)Cc1ccc([N+](C)(C)C)cc1 | 18 µM | MIC (Staphylococcus aureus [3]): 6.2 µM; MIC (Bacillus subtilis): 1.5 µM |
| COC(=O)c1cc2cc(OCc3ccccc3)ccc2n1CCCCCCOC(=O)Cc1ccc([N+](C)(C)C)cc1 | 12 µM |  |
| COC(=O)c1cc2cc(OCc3ccccc3)ccc2n1CCCCCCCCOC(=O)c1cc[n+](C)cc1 | 10 µM | MIC (Staphylococcus aureus [3]): 6.2 µM; MIC (Bacillus subtilis): 12.5 µM; MIC (Pseudomonas aeruginosa): > 50 µM; MIC (Salmonella enteritidis [6]): > 50 µM |
| C[N+](C)(C)c1ccc(CC(=O)OCCCCCCn2ccc3cc(OCc4ccccc4)ccc32)cc1 | 69 µM |  |
| O=C(OCCn1ccc2cc([N+](=O)[O-])ccc21)c1cccnc1 | > 1000 µM |  |
| COC(=O)c1cc2ccccc2n1CCCCCCOC(=O)Cc1ccc([N+](C)(C)C)cc1 | 24 µM |  |
| C[N+](C)(C)c1ccc(CC(=O)OCCCCCCCCn2ccc3ccccc32)cc1 | 63 µM |  |
| C[n+]1cccc(C(=O)OCCCCn2ccc3cc([N+](=O)[O-])ccc32)c1 | > 1000 µM |  |
| C[n+]1cccc(C(=O)OCCCCCCCCn2ccc3cc(OCc4ccccc4)ccc32)c1 |  | MIC (Staphylococcus aureus [2]): 12.5 µM; MIC (Staphylococcus aureus [3]): 1.5 µM; MIC (Bacillus subtilis): 6.2 µM; MIC (Pseudomonas aeruginosa): 50 µM; MIC (Staphylococcus aureus [4]): 3.1 µM; MIC (Staphylococcus aureus [5]): 6.2 µM; MIC (Salmonella enteritidis [6]): 50 µM |
| CO[C@H]1/C=C/O[C@@]2(C)Oc3c(C)c(O)c4c(O)c(c(/C=N/N5CCN(C)CC5)c(O)c4c3C2=O)NC(=O)/C(C)=C\C=C\[C@H](C)[C@H](O)[C@@H](C)[C@@H](O)[C@@H](C)[C@H](OC(C)=O)[C@@H]1C [RIFAMPIN] | > 1 µM | MIC (Bacillus subtilis): 1 µM (≈ 0.823 µg/mL) |
| COc1ccc2c(ccn2CCCCCCCOC(=O)c2ccc[n+](C)c2)c1 | 24 µM |  |
| COC(=O)c1cc2cc(OCc3ccccc3)ccc2n1CCCCCCCOC(=O)c1ccc[n+](C)c1 | 18 µM | MIC (Staphylococcus aureus [3]): 3.1 µM; MIC (Bacillus subtilis): 6.2 µM; MIC (Pseudomonas aeruginosa): > 50 µM; MIC (Salmonella enteritidis [6]): > 50 µM |
| O=C(OCCCCCCn1ccc2cc([N+](=O)[O-])ccc21)c1cccnc1 | > 1000 µM |  |
| C[N+](C)(C)c1ccc(CC(=O)OCCCCCCCCCn2ccc3cc([N+](=O)[O-])ccc32)cc1 | 24 µM |  |
| COC(=O)c1cc2cc(OCc3ccccc3)ccc2n1CCCCCCCCOC(=O)Cc1ccc([N+](C)(C)C)cc1 | 20 µM |  |
| C[N+](C)(C)c1ccc(CC(=O)OCCCCn2ccc3cc([N+](=O)[O-])ccc32)cc1 | 89 µM |  |
| O=C(OCCCCCCCn1ccc2cc([N+](=O)[O-])ccc21)c1cccnc1 | > 1000 µM |  |
| O=C(OCCCn1ccc2cc([N+](=O)[O-])ccc21)c1cccnc1 | > 1000 µM |  |
| COC(=O)c1cc2cc(OCc3ccccc3)ccc2n1CCCCCCCCCOC(=O)c1ccc[n+](C)c1 | 27 µM |  |
| C[N+](C)(C)c1ccc(CC(=O)OCCCCCCCCn2ccc3cc(OCc4ccccc4)ccc32)cc1 | 20 µM | MIC (Staphylococcus aureus [3]): 3.1 µM; MIC (Bacillus subtilis): 1.5 µM; MIC (Pseudomonas aeruginosa): > 50 µM; MIC (Salmonella enteritidis [6]): > 50 µM |
| C[N+](C)(C)c1ccc(CC(=O)OCCCCCn2ccc3cc([N+](=O)[O-])ccc32)cc1 | 70 µM |  |
| O=C(OCCCCCn1ccc2cc([N+](=O)[O-])ccc21)c1cccnc1 | > 1000 µM |  |
| COC(=O)c1cc2ccccc2n1CCCCCCCCOC(=O)Cc1ccc([N+](C)(C)C)cc1 | 14 µM | MIC (Staphylococcus aureus [3]): 3.1 µM; MIC (Bacillus subtilis): 6.2 µM; MIC (Pseudomonas aeruginosa): > 50 µM; MIC (Salmonella enteritidis [6]): > 50 µM |
| COC(=O)c1cc2ccccc2n1CCCCCCCOC(=O)Cc1ccc([N+](C)(C)C)cc1 | 19 µM | MIC (Staphylococcus aureus [3]): 12.5 µM; MIC (Bacillus subtilis): 1.5 µM; MIC (Pseudomonas aeruginosa): > 50 µM; MIC (Salmonella enteritidis [6]): > 50 µM |
